CHO parental Ca: counter-screen: ATP calcium response change in parental CHO cells | parental CHO-K1, ATP-induced calcium, Fluo-8 fluorescence | 330,000 compounds, 0.63% hits | inhibition, % at 5.6 µM;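 active = inhibition above that plate's mean sample inhibition plus 3 SD, cut at about 26% in these data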;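 also: 0% = ATP-challenged DMSO wells and 100% = DMSO wells without ATP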
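Measured by: calcium-sensitive Fluo-8 fluorescence / Test system: CHO parental line / Controls: ATP-challenged DMSO wells low, unchallenged DMSO wells high / Measure: % inhibition / Compound: single nominal dose of 5.6 µM per compound / Replicates: single well per compound, no replicates / Reagent: ATP as calcium-mobilizing challenge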
TAAR1 ag: agonists of human TAAR1; Q96RJ0; CHO RD-HGA16 TAAR1, Fluo-8 calcium fluorescence; vehicle wells 0%, saturating PEA agonist 100%; activation, % at 3 µM; 360,000 compounds, 0.99% hits; AID 624467;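 active = activation above the mean activation of all test compounds in the run plus 3 SD, cut at about 38% in these data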
Target sequence (Q96RJ0 whole entry, looked up): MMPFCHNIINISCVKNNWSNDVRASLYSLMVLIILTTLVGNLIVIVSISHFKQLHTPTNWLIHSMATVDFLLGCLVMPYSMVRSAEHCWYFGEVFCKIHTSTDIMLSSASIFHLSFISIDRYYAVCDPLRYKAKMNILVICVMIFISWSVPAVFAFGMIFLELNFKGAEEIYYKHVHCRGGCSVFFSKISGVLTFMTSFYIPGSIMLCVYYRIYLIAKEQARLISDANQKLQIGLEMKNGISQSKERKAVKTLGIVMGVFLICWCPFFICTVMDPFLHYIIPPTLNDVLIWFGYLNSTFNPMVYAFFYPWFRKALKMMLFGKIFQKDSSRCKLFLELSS
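Assay system – CHO-derived RD-HGA16 cells with stable Gα16 and human TAAR1 · Compound dosing – one-point dosing at 3 µM (nominal) · Incubation – 17-24 h seeding, 75 min 37 °C dye, 30 min RT · Measured by – kinetic Fluo-8 calcium fluorescence · Control set – DMSO vehicle as 0%, PEA at EC100 as 100% · Repeats – single well for each compound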
OX1R antag-1: human HCRTR1 antagonism. O43613. CHO/OX1R cells, Fluo-8 calcium fluorescence, orexin A. inhibition, % at 5 µM. 330,000 compounds, 0.43% hits. AID 434989;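 active = inhibition above its plate's threshold, mean inhibition of all tested compounds on the plate plus 3 SD, cut at about 37% in these data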;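 also: 0% = orexin A challenge wells and 100% = SB-334867-A antagonist wells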
Target sequence (O43613 whole entry, looked up): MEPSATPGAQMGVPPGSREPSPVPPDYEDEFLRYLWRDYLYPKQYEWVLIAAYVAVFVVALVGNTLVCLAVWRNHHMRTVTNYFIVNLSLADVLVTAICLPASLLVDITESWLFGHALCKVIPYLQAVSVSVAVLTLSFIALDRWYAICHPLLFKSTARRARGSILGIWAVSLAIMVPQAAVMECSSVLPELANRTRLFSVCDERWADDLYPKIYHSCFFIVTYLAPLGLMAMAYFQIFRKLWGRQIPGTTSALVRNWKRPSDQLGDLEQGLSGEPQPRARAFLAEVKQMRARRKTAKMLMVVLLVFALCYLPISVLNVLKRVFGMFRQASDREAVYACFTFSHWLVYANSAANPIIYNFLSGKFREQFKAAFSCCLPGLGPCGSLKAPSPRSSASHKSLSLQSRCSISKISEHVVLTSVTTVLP
GPR7 antag: human neuropeptides B/W receptor 1 antagonism; P48145; inhibition, % at 4.4 µM; GPR7-expressing cells, fluorescence antagonist assay; AID 1861; 290,000 compounds, 1.1% hits; in the data active = inhibition above about 16%, passing the limit was not always enough;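 also: cells stimulated with the agonist NPW; 0% = agonist with vehicle and 100% = vehicle without agonist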
OX1R antag-2: OX1R (human) antagonism. AID 485270. OX1R-expressing cells, FRET antagonist read-out. inhibition, % at 6.6 µM. 330,000 compounds, 1.8% hits; in the data active = inhibition mostly above about 38%, no sharp cut-off; inactive = mostly below about 40%;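 also: 0% = agonist challenge alone and 100% = reference antagonist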
TAAR1 antag: antagonists of human TAAR1; 360,000 compounds, 1.5% hits; inhibition, % at 3 µM; Q96RJ0; CHO RD-HGA16 TAAR1, Fluo-8 calcium fluorescence, antagonist;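 active = inhibition above a per-plate cutoff, the mean inhibition of test compounds on that plate plus 3 SD, cut at about 49% in these data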;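 also: 0% = DMSO plus EC80 beta-PEA response and 100% = DMSO alone without agonist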
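System: RD-HGA16 CHO cells with stable hTAAR1 and Gα16 | Probe or stimulus: EC80 β-phenethylamine stimulus | Dosing: 3 µM, single point | Times: Dye loading 75 min at 37 °C, then 30 min room temperature | Measured by: Fluo-8 calcium-sensitive fluorescence | Read-out basis: % inhibition of agonist calcium response | Replicates: n of 1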
OX1R Fluo8 conf: confirmation of human orexin 1 receptor antagonists; CHO/OX1R cells, orexin A calcium Fluo-8 fluorescence; AID 492963; 1,100 compounds, 38% hits; inhibition, % at 5 µM; shares compounds with OX1R antag-1; in the data active = inhibition above about 29%;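 also: 0% = agonist challenge alone and 100% = reference antagonist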
CHO Ca counter: counter-screen for OX1R antagonists: effect in parental CHO cells. 1,100 compounds, 9.3% hits. inhibition, % at 5.6 µM. shares compounds with OX1R antag-1. parental CHO-K1, ATP-induced calcium, Fluo-8 fluorescence;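 active = inhibition above a per-plate limit, the mean inhibition of that plate's test compounds plus 3 SD, cut at about 25% in these data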;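 also: 0% = ATP challenge with DMSO and 100% = DMSO without ATP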
OX1R HTRF conf: OX1R (human) antagonism, HTRF confirmed. 1,800 compounds, 49% hits. shares compounds with OX1R antag-2. inhibition, % at 6.6 µM. AID 492964. OX1R-expressing cells, HTRF antagonist assay; in the data active = inhibition above about 55%;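 also: CHO cells expressing OX1R stimulated with orexin A at about EC80; 0% = agonist challenge alone and 100% = reference antagonist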
CHO-K1 HTRF cnt: counter-screen: parental CHO-K1 HTRF response; parental CHO-K1 cells, HTRF counterscreen; 1,800 compounds, 48% hits; inhibition, % at 6.6 µM; shares compounds with OX1R antag-2; in the data active = inhibition above about 17%;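 also: 0% = agonist challenge with vehicle and 100% = vehicle alone without agonist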
TAAR1 nonsel count: nonselective antagonism, TAAR1 counter-screen | shares compounds with TAAR1 antag | counterscreen cell line, calcium fluorescence, antagonist mode | inhibition, % at 3 µM | 2,400 compounds, 77% hits; in the data active = inhibition above about 22%;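 also: CHO-Ga16 host cells stimulated with ATP at an EC80 level; 0% = agonist EC80 plus vehicle and 100% = vehicle without agonist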
TAAR1 antag conf: confirmation of human TAAR1 antagonists | 2,400 compounds, 40% hits | inhibition, % at 3 µM | TAAR1-expressing cells, fluorescence antagonist read-out | shares compounds with TAAR1 antag; in the data active = inhibition above about 49%;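 also: CHO-Ga16 host cells challenged with agonist PEA near its EC80; 0% = agonist at EC80 plus vehicle and 100% = vehicle with no agonist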
Ga16 ag counter-1: nonselective Ga16 agonist in TAAR1 antagonist counter-screen | shares compounds with TAAR1 antag | Ga16-expressing cells, calcium fluorescence, agonist counterscreen | activation, % at 3 µM | 2,400 compounds, 18% hits | AID 651953; in the data active = activation above about 12%;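 also: 0% = vehicle wells and 100% = saturating stimulus response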
TAAR1 ag count: activates human TAAR1 in antagonist counter-screen; shares compounds with TAAR1 antag; hTAAR1 cell line, fluorescence activation, agonist mode; activation, % at 3 µM; 2,400 compounds, 2% hits; in the data active = activation above about 37%;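 also: CHO cells stably expressing TAAR1 with calcium dye readout; 0% = DMSO vehicle and 100% = full agonist response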
TAAR1 ag confirm: human TAAR1 agonism, confirmed. CHO RD-HGA16 TAAR1, Fluo-8 calcium fluorescence; scaled: DMSO 0%, maximal phenethylamine 100%. activation, % at 3 µM. 2,400 compounds, 82% hits. shares compounds with TAAR1 ag;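 active = activation above a cutoff set at the run's mean compound activation plus 3 SD, cut at about 39% in these data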
Ga16 ag counter-2: nonselective agonism, TAAR1 counter-screen; AID 651787; 2,400 compounds, 50% hits; CHO-Ga16 parental, Fluo-8 calcium fluorescence; normalized to maximal ATP response, DMSO zero; shares compounds with TAAR1 ag; activation, % at 3 µM;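 active = activation above the run cutoff, the mean activation over all tested wells plus 3 SD, cut at about 12% in these data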;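 also: 0% = DMSO wells and 100% = maximal ATP response on the peak over basal ratio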
TAAR1 desensitize: human TAAR1 agonist that also desensitizes the receptor; shares compounds with TAAR1 ag; CHO RD-HGA16 hTAAR1, Fluo-8 calcium, beta-PEA response inhibition; inhibition, % at 3 µM; 2,400 compounds, 46% hits; AID 651951;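 active = inhibition above the run cutoff, the mean inhibition of all test compounds plus 3 SD, cut at about 49% in these data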;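 also: beta-PEA stimulus applied at its EC80; loss of beta-PEA calcium signal after compound pretreatment read as receptor desensitization; 0% = DMSO with beta-PEA at EC80 and 100% = DMSO alone without agonist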
Ga16 nonsel ant: counter-screen for TAAR1 agonists: nonselective Ga16 antagonists | shares compounds with TAAR1 ag | CHO-Ga16 ATP-induced calcium, Fluo-8 fluorescence | inhibition, % at 3 µM | 2,400 compounds, 39% hits;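 active = inhibition above the plate's mean compound inhibition plus 3 SD, computed per plate, cut at about 22% in these data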;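 also: 0% = EC80 ATP with DMSO and 100% = DMSO wells without ATP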
Active calls of the source: *; x = no result shown. Shown are actives, neighbours in structure and some others; about 4.6% of the full set was active somewhere.

SMILES	CHO parental Ca	TAAR1 ag	OX1R antag-1	GPR7 antag	OX1R antag-2	TAAR1 antag	OX1R Fluo8 conf	CHO Ca counter	TAAR1 nonsel count	TAAR1 antag conf	Ga16 ag counter-1	TAAR1 ag count	others
O=C1c2ccccc2-c2n[nH]c(=O)c3ccc(N4CCCCC4)c1c23	-26	-1	26	-11	85	6	14	14	x	x	x	x
COc1ccccc1Nc1ncc(C(=O)N2CCC(C(N)=O)CC2)c2ccccc12	-6	10	-8	-15	13	11	x	x	x	x	x	x
O=C(Nc1nnc(-c2ccc(Cl)cc2)o1)c1nc2ccccc2s1	-3	92*	32	8	-2	29	-4	4	x	x	x	x	TAAR1 ag confirm=85*;Ga16 ag counter-2=71*;TAAR1 desensitize=50*;Ga16 nonsel ant=54*
O=C1OC(c2ccccc2)/C(=C(/O)c2ccccc2)C1=O (configuration not stated)	-15	5	-3	5	22	-13	x	x	x	x	x	x
O=C(Nc1ccccc1F)c1ccc(OCc2ccccc2)cc1	10	x	-4	0	8	x	x	x	x	x	x	x	Ga16 ag counter-2=1;Ga16 nonsel ant=13
CCOc1ccc(NS(=O)(=O)c2ccc(NC(=S)NC(=O)CC(C)C)cc2)cc1	-1	72*	29	5	9	61*	20	-8	x	x	x	x	TAAR1 ag confirm=70*;Ga16 ag counter-2=31*;TAAR1 desensitize=68*;Ga16 nonsel ant=39*
O=c1cnn(Cc2c(Cl)cccc2Cl)c2ccccc12	-7	-1	3	-5	46	-24	x	x	x	x	x	x
CC(NS(=O)(=O)c1cccc(Cl)c1)C(=O)Nc1ccc(-c2nc3ccccc3s2)cc1 (configuration not stated)	-4	25	34	-7	55	64*	12	-8	37*	45	12*	24
C/C(=N/NC(=O)c1cccs1)c1ccc(N2CCOCC2)cc1	2	-2	-1	-2	37	10	x	x	x	x	x	x
CSc1ccc(NC(=O)Nc2cc(C)ccn2)cc1	0	4	-11	-4	-2	-19	x	x	x	x	x	x
O=C(Nc1ccc([N+](=O)[O-])cc1)Nc1ccc2c(c1)OCCO2	18	21	28	16	42	13	23	19	x	x	x	x
COc1ccccc1NS(=O)(=O)c1ccc2oc(SC(C)C(=O)N3CCNC3=O)nc2c1 (configuration not stated)	-10	23	36	x	32*	74*	31*	-1	40*	52*	16*	16	OX1R HTRF conf=62*;CHO-K1 HTRF cnt=-10
CN(C)c1ccc(C#Cc2ccc3cc(CCCO)oc(=O)c3c2)cc1	-3	11	-3	x	0	3	x	x	x	x	x	x
Cc1nc(NC(=S)NC(=O)COc2ccc(Cl)cc2)ccc1Br	-2	2	-5	-11	3	11	x	x	x	x	x	x
O=c1c2ccccc2nc(COc2ccccc2)n1/N=C/c1ccco1	-35	9	-35	3	29	38	x	x	x	x	x	x
COc1cccc(C(=O)N=c2sc3cc(S(C)(=O)=O)ccc3n2C)c1	6	8	30	-5	56	12	20	6	x	x	x	x
O=C(OCC#CCSc1nnc(-c2cccc3ccccc23)o1)c1cccc2[nH]ccc12	-11	11	68*	x	67*	51*	30*	-8	16	25	2	0	OX1R HTRF conf=88*;CHO-K1 HTRF cnt=-1
CCOC(=O)C1=C(COC(=O)/C=C/c2cccc(OC)c2)NC(=O)NC1C (configuration not stated)	-17	17	25	7	73*	67*	31*	-5	22*	53*	9	14	OX1R HTRF conf=49;CHO-K1 HTRF cnt=0
NC(=O)c1ccsc1NC(=O)COC(=O)/C=C/c1ccccc1[N+](=O)[O-]	-3	21	57*	x	24	78*	25	-8	38*	60*	14*	22
CC(C)(C)NC(=O)CN(Cc1cccs1)C(=O)C1COc2ccccc2O1 (configuration not stated)	-10	4	-35	-1	12	12	x	x	x	x	x	x
C=CCn1c(CCCOc2ccc(Cl)cc2Cl)nnc1SCC(=O)Nc1nccs1	5	26	36	-3	43	49*	23	8	32*	41	7	12
CCCc1nnc(NC(=O)Cn2c(=O)oc3cc(Br)ccc32)s1	6	121*	40	-3	-2	63*	28	11	x	x	x	x	TAAR1 ag confirm=106*;Ga16 ag counter-2=73*;TAAR1 desensitize=75*;Ga16 nonsel ant=45*
O=C(COc1ccccc1[N+](=O)[O-])Nc1ccc(N2CCN(C(=O)c3cccs3)CC2)cc1	25	22	22	-24	34	92*	62*	36*	50*	71*	22*	21

Bioassay records as filed in PubChem BioAssay.
